From ChEMBL document CHEMBL1142455, “Synthesis and biological evaluation of immunosuppressive agent DZ2002 and its stereoisomers” (Bioorg Med Chem, 2008)
Activity calls are given as the source filed them. The rule behind the calls is not given here.

How the values were obtained:
[1] = system: Splenic lymphocyte; assay: Immunosuppressive activity in BALB/c mouse splenic lymphocytes co-cultured with C57BL/6 mouse splenic lymphocytes assessed as inhibition of cell proliferation after 72 hrs by mixed lymphocyte reaction assay; format: functional, cell-based
Summary of the method: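 Stimulator BALB/c splenic lymphocytes (1 × 10⁷ cells/mL) were γ-irradiated with ⁶⁰Co for 7 min. They were co-cultured with fresh C57BL/6 splenic responder lymphocytes and compound at 25, 50 or 100 μM in RPMI 1640 with FCS for 72 h at 37 °C under 5% CO₂. Cells were then pulsed with [³H]thymidine for another 24 h to read proliferation.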

[2] = Cytotoxicity against BALB/c mouse splenic lymphocytes co-cultured with C57BL/6 mouse splenic lymphocytes assessed as reduction of cell viability after 72 hrs; format: cell-based, Splenic lymphocyte; conditions: BALB/c and C57BL/6, mouse
[3] = Inhibition of rabbit erythrocyte SAHase by DTNB-coupled assay; set-up: species or system Oryctolagus cuniculus
Summary of the method: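 SAHase hydrolytic activity was measured by DTNB-coupled assay. Enzyme and compound were preincubated in phosphate buffer, pH 8.0, for 10 min before the reaction was started.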

| IC50 [3] [µM] | SMILES | Activity [1] | CC50 at 72 h [2] [µM] |
| --- | --- | --- | --- |
| 21.2 | COC(=O)[C@@H](O)CCn1cnc2c(N)ncnc21 | Active | > 1000 |
| 61.3 | COC(=O)[C@H](O)CCn1cnc2c(N)ncnc21 | Active | > 1000 |
| 194 | COC(=O)C(=O)CCn1cnc2c(N)ncnc21 | Active | > 1000 |
| 24.4 | COC(=O)C(O)CCn1cnc2c(N)ncnc21 (racemic) | Active | > 1000 |
